Test results reported in ChEMBL document CHEMBL4477209, “Indole-2-carboxamide-based MmpL3 Inhibitors Show Exceptional Antitubercular Activity in an Animal Model of Tuberculosis Infection” (J Med Chem, 2016).
In brackets after ≈: the same amount, converted by molar mass. Activity calls are given as the source filed them. The calls are words filed in the database; no cut-off is given here.

How the values were obtained:
[1] = tested on: Mycobacterium tuberculosis H37Rv; assay: Inhibition of MmpL3 in clinical isolates of drug sensitive Mycobacterium tuberculosis H37Rv after 7 to 14 days by alamar blue assay
[2] = tested on: Mycobacterium tuberculosis; assay: Inhibition of MmpL3 in clinical isolates of drug sensitive Mycobacterium tuberculosis V4207 after 7 to 14 days by alamar blue assay
[3] = tested on: Mycobacterium tuberculosis; assay: Antimycobacterial activity against Mycobacterium tuberculosis H37Rv grown on serum isolated from 100 mg/kg, po treated BALB/c mouse for 30 to 120 mins assessed as reduction in bacterial growth followed by bacterial addition incubated for 7 days by alamar blue reagent based serum inhibition titration assay; format: functional, organism-based
In short: (§1)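 Six-week-old female BALB/c mice (20 g) given one oral dose as suspension in 0.5% CMC in water; isoniazid 10 mg/kg as positive control, vehicle as negative. Serum collected at 30, 60 and 120 min, pooled from three mice per time point, 2-fold serially diluted. 10^4 CFU H37Rv added per well, 7 days at 37 °C. alamarBlue added for 16−18 h, fluorescence read at Ex544/Em590 and plotted against serum titration.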

[4] = tested on: Vero; assay: Cytotoxicity against african green monkey Vero cells; format: cell-based; conditions: Chlorocebus sabaeus
[5] = Selectivity index, ratio of IC50 for african green monkey Vero cells to MIC for clinical isolates of Mycobacterium tuberculosis; format: toxicity; conditions: read-out: Selectivity Index
[6] = Oral bioavailability in BALB/c mouse at 100 mg/kg administered for 30 to 120 mins followed by Mycobacterium tuberculosis H37Rv addition to compound treated serum incubated for 7 days by alamar blue reagent based serum inhibition titration assay; format: ADME, organism-based; conditions: in vivo; in short: as §1

SMILES | MIC90 [1] [µM] | other results
C[C@@H](NC(=O)c1cc2c(Cl)cc(Cl)cc2[nH]1)C1CCCCC1 | 5.9 (≈ 2 µg/mL) | –
C[C@@H](NC(=O)c1cc2c(F)cc(F)cc2[nH]1)C1CCCCC1 | 13 (≈ 3.98 µg/mL) | –
Cc1ccc2[nH]c(C(=O)NC3CCCCCC3)cc2c1 | 7.4 (≈ 2 µg/mL) | –
C[C@@H]1[C@@H](NC(=O)c2cc3c(Cl)cc(Cl)cc3[nH]2)C[C@H]2C[C@@H]1C2(C)C | 0.086 (≈ 0.0314 µg/mL) | –
CC1(C)[C@H]2CC[C@@]1(C)[C@H](NC(=O)c1cc3c(Cl)cc(Cl)cc3[nH]1)C2 | 0.043 (≈ 0.0157 µg/mL) | –
C[C@@H]1[C@@H](NC(=O)c2cc3c(F)cc(F)cc3[nH]2)C[C@H]2C[C@@H]1C2(C)C | 0.19 (≈ 0.0632 µg/mL) | –
Cc1cc(C)c2cc(C(=O)NC3CCCCCCC3)[nH]c2c1 | 0.013 (≈ 0.00388 µg/mL) | –
O=C(NC1CCCCCCC1)c1cc2c(Cl)cc(Cl)cc2[nH]1 | 0.011 (≈ 0.00373 µg/mL) | MIC [2]: 11 µM (≈ 3.73 µg/mL); Activity [3]: Active; IC50 [4]: 23.5 to 47 µM; selectivity ratio [5]: 2140 to 4270; Drug uptake [6]: Active
CCCCCCCCNC(=O)c1cc2c(Cl)cc(Cl)cc2[nH]1 | > 300 | –
O=C(NC1CCCCCCC1)c1cc2ccc(Br)cc2[nH]1 | 0.09 (≈ 0.0314 µg/mL) | –
Cc1cccc2cc(C(=O)NC3CCCCCCC3)[nH]c12 | 3.5 (≈ 0.995 µg/mL) | –
O=C(NC12CC3CC(CC(C3)C1)C2)c1cc2ccc(Br)cc2[nH]1 | 0.042 (≈ 0.0157 µg/mL) | –
CCCCCCCNC(=O)c1cc2c(Cl)cc(Cl)cc2[nH]1 | > 300 | –
Cc1cccc2[nH]c(C(=O)NC3CCCCCCC3)cc12 | 0.11 (≈ 0.0313 µg/mL) | –
CC(C)=CCC/C(C)=C/CNC(=O)c1cc2c(Cl)cc(Cl)cc2[nH]1 | 11 (≈ 4.02 µg/mL) | –
O=C(NC1Cc2ccccc2C1)c1cc2c(F)cc(F)cc2[nH]1 | 102 (≈ 31.9 µg/mL) | –
C[C@@H]1[C@H]2C[C@@H](C[C@H]1NC(=O)c1cc3ccc(Br)cc3[nH]1)C2(C)C | 0.01 (≈ 0.00375 µg/mL) | –
C[C@@H]1[C@H]2C[C@@H](C[C@H]1NC(=O)c1cc3c(Cl)cc(Cl)cc3[nH]1)C2(C)C | 0.021 (≈ 0.00767 µg/mL) | MIC [2]: 43 µM (≈ 15.7 µg/mL); Activity [3]: Active; IC50 [4]: 43.8 µM; selectivity ratio [5]: 2080; Drug uptake [6]: Active
Cc1cc(C)c2[nH]c(C(=O)NC3CCCCCCC3)cc2c1 | 0.21 (≈ 0.0627 µg/mL) | –
O=C(Nc1nc2ccc(OC(F)(F)F)cc2s1)C1CCCCCC1 | > 300 | –
Cc1ccc2cc(C(=O)NC3CCCCCCC3)[nH]c2c1 | 0.11 (≈ 0.0313 µg/mL) | –
